The EC50 is the concentration giving half of the maximal effect. A high value points to a need for much substance. For orientation: half-life means the time needed for the level to fall by half in the phase considered.

In data set [1] the target is T1, Protein-serine O-palmitoleoyltransferase porcupine (Mus musculus, UniProt Q9JJJ7).
T1 sequence (Q9JJJ7 whole entry): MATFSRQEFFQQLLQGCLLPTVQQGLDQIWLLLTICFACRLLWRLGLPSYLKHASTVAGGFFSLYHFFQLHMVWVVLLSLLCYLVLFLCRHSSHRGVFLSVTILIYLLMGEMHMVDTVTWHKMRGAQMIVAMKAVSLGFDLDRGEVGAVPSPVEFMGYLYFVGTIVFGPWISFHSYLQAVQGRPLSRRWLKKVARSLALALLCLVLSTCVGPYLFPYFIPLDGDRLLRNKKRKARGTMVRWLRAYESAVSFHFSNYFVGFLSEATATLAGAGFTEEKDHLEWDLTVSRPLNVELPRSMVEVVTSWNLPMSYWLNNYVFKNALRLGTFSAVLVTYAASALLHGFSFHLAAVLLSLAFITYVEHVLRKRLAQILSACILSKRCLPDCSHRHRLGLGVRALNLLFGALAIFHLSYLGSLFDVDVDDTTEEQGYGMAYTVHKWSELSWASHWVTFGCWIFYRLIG
In words: Inhibition of porcupine-mediated Wnt signaling in mouse L-cells after 24 hrs by springerImage-Topflash reporter assay. A general note: In a reporter assay the amount or activity of a reporter protein is the signal.

Data set [2] is described as follows: Half life in mouse plasma at 2 uM in presence of NADPH by LC-MS/MS analysis. In kind it is ADME, cell-free.
Data set [3] concerns the target T2, Protein-serine O-palmitoleoyltransferase porcupine (Homo sapiens) (UniProt Q9H237).
T2 sequence (whole entry): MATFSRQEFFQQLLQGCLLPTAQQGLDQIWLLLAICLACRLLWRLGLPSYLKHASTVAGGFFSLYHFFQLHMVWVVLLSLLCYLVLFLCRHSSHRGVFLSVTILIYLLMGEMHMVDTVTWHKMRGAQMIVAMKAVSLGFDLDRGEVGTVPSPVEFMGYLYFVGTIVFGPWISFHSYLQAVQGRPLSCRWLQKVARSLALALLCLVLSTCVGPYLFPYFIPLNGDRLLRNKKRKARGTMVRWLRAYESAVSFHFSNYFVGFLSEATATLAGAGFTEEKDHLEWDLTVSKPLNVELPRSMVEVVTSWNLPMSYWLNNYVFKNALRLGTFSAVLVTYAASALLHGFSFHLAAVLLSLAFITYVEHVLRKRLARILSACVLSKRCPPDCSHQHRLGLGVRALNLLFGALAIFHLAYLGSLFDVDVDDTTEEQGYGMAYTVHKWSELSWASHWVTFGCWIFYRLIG
As to the kind of experiment: Inhibition of porcupine-mediated phosphorylation of dishevelled 2/3 in human HeLa cells at 1 uM after 24 hrs by Western blot analysis. The format is cell-based. A digest of the protocol:
(§1)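 HeLa cells, which have high cell-autonomous Wnt signalling, were treated for 24 h with compound, the LGK974 reference or DMSO vehicle. Cell lysates were then analysed by Western blot for phosphorylation of LRP6 and of Dvl2/3, used as biochemical markers of Wnt pathway activity.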
(Immunoblotting shows a protein as a band on a membrane.)

The target of data set [4] is T2, Protein-serine O-palmitoleoyltransferase porcupine (Homo sapiens). In words: Inhibition of porcupine-mediated phosphorylation of LRP6 in human HeLa cells at 1 uM after 24 hrs by Western blot analysis. The format is cell-based. The method, boiled down: as §1
Data set [5] is described as follows: Stability in mouse plasma at 2 uM in presence of NADPH by LC-MS/MS analysis.
A short description of data set [6]: Half life in ICR/CD-1 mouse liver S9 fraction at 2 uM in presence of NADPH by LC-MS/MS analysis. The format is ADME, subcellular. The conditions noted are these: s9, 2 µM.

SMILES strings stand for the structures. Active and inactive are the calls of the source.

On to `O=C(Cn1nnc(-c2ccncc2)c1-c1ccc(F)cc1)Nc1ccc(-c2ccccc2)cn1`, for which, in data set [1], the EC50 came to 0.2 nM.
On the same count and under the same terms, as for `N#Cc1ccc(-c2c(-c3ccncc3)nnn2CC(=O)Nc2ccc(-c3ccccc3)cn2)cc1`, the figure is 0.48 nM; as for `O=C(Cn1nnc(-c2ccncc2)c1-c1ccccc1)Nc1ccc(-c2ccoc2)cn1`, 0.6 nM.
The same measure, in the same setting: as for `O=C(Cn1nnc(-c2ccncc2)c1-c1ccccc1)Nc1ncc(-c2ccccc2)cn1`, the figure is 8 nM; as for `Cc1cc(-c2nnn(CC(=O)Nc3ccc(-c4ccccc4)cn3)c2-c2ccccc2)ccn1`, 0.14 nM.
Regarding `COc1ccccc1-c1c(-c2ccncc2)nnn1CC(=O)Nc1ccc(-c2ccccc2)cn1`, the EC50 in data set [1] worked out at 9 nM.
In data set [1], `O=C(Cn1cc(-c2ccccn2)nn1)Nc1ccc(-c2ccccc2)cn1` returned a concentration giving a half-maximal response (EC50) of more than 5000 nM.
As to `O=C(Cn1nnc(-c2ccccn2)c1-c1ccccc1)Nc1ccc(-c2ccccc2)cn1`, in data set [1], it took 2500 nM to reach a half-maximal effect (EC50).
The same measure, in the same setting: as for `O=C(Cn1cc(-c2ccccc2)nn1)Nc1ccc(-c2ccccc2)cn1`, the figure is more than 5000 nM; as for `O=C(Cn1nnc(-c2ccncc2)c1-c1ccccc1)Nc1ccc(N2CCCCC2)cc1`, 8 nM.
Still for that read-out and setting: as for `O=C(Cn1nnc(-c2ccncc2)c1-c1ccccc1)Nc1ccc(N2CCCCC2)cn1`, the figure is more than 1000 nM.
Still for that read-out and setting: under `O=C(Cn1nnc(-c2ccccc2)c1-c1ccccc1)Nc1ccc(-c2ccccc2)cn1` stands 400 nM; under `O=C(Cn1nnc(-c2cccnc2)c1-c1ccccc1)Nc1ccc(-c2ccccc2)cn1`, 5 nM.
In turn, `O=C(Cn1nnc(-c2ccncc2)c1-c1ccccc1)Nc1ncc(-c2ccccc2)s1` returned an EC50 in data set [1] of 80000 nM.
Compound `CCC(C(=O)Nc1ccc(-c2ccccc2)cn1)n1nnc(-c2ccncc2)c1-c1ccccc1` (stereo unspecified) gave an EC50 in data set [1] of 12 nM.
Same read-out and setting: under `O=C(Cn1nnc(-c2ccnc(C(F)(F)F)c2)c1-c1ccccc1)Nc1ccc(-c2ccccc2)cn1` stands 0.6 nM.
Regarding `O=C(Cn1nnc(-c2ccncc2)c1-c1ccccc1)Nc1ccc(-c2ccccc2)cn1`, the t1/2 in data set [2] is 2.17 h. In addition, in data set [1], the response was half-maximal at 0.08 nM (EC50). Besides, the inhibition entry in data set [3] and in data set [4] was “Active” each time. Further, the half-life at 2 µM in data set [5] was more than 4 h.
`O=C(Cn1nnc(-c2ccccc2C(F)(F)F)c1-c1ccccc1)Nc1ccc(-c2ccccc2)cn1` came in with an EC50 in data set [1] of 500 nM.
Same read-out and setting: under `Cc1cccc(-c2c(-c3ccncc3)nnn2CC(=O)Nc2ccc(-c3ccccc3)cn2)c1` stands 0.4 nM; under `O=C(Cn1nnc(-c2ccnc(F)c2)c1-c1ccccc1)Nc1ccc(-c2ccccc2)cn1`, 0.13 nM.
Still for that read-out and setting: under `O=C(Cn1nnc(-c2ccncc2)c1-c1ccccc1)Nc1ccc(-c2ccncc2)cc1` stands 7 nM; under `O=C(Cn1nnc(-c2ccncc2)c1-c1ccccc1)Nc1ccc(-c2ccccc2)nc1`, 0.2 nM; under `COc1ccc(-c2nnn(CC(=O)Nc3ccc(-c4ccccc4)cn3)c2-c2ccccc2)cc1`, 18 nM.
For the compound `O=C(Cn1nnc(-c2ccncc2)c1-c1ccccc1)Nc1ccc(-c2cccnc2)cn1`, in data set [1], the EC50 was more than 1000 nM.
For `O=C(Cn1nnc(-c2ccncc2)c1-c1ccccc1)Nc1ccc(-c2cncnc2)cn1`, the EC50 in data set [1] came out at 1.8 nM.
With `O=C(CSc1nnc(-c2ccncc2)n1-c1ccccc1)Nc1ccc(-c2cccnc2)cc1`, the t1/2 in data set [6] is 0.25 h; in data set [2] it was less than 0.083 h.
In data set [1], `CCOC(=O)c1ccc(-c2c(-c3ccncc3)nnn2CC(=O)Nc2ccc(-c3ccccc3)cn2)cc1` gave an EC50 of 0.7 nM.
Turning to `O=C(Cn1cc(-c2cccnc2)nn1)Nc1ccc(-c2ccccc2)cn1`, the EC50 in data set [1] turned out to be 100 nM.
`O=C(Cn1nnc(-c2ccncc2)c1-c1ccccc1)Nc1ccc(-c2ccsc2)cn1` displayed an EC50 in data set [1] of 0.65 nM.
In data set [1], `O=C(Cn1nnc(-c2ccncc2)c1-c1ccccc1)Nc1ccc(-c2ccccn2)cc1` displayed an EC50 of 1.8 nM.
Same read-out and setting: as for `CC(C(=O)Nc1ccc(-c2ccccc2)cn1)n1nnc(-c2ccncc2)c1-c1ccccc1` (stereo unspecified), the figure is 3 nM.
In data set [1], `O=C(Cn1nnc(-c2ccncc2)c1-c1ccccc1)Nc1ccc(-c2ccco2)cn1` had an EC50 of 0.4 nM.
For `COc1ccc(-c2c(-c3ccncc3)nnn2CC(=O)Nc2ccc(-c3ccccc3)cn2)cc1`, in data set [1], the midpoint of the response, the EC50, lay at 0.18 nM.
Regarding `O=C(Cn1nnc(-c2ccncc2)c1-c1ccc(C(F)(F)F)cc1)Nc1ccc(-c2ccccc2)cn1`, the concentration giving a half-maximal response (EC50) in data set [1] is 0.3 nM.
Take `O=C(Cn1cc(-c2ccncc2)nn1)Nc1ccc(-c2ccccc2)cn1`: the t1/2 was determined as 3.33 h in data set [6] and 1.67 h in data set [2]. Further, the EC50 in data set [1] was 9 nM.
As for `O=C(Cn1nnc(-c2ccncc2)c1-c1ccccc1)Nc1ccc(-c2cccnc2)cc1`, the EC50 in data set [1] was determined as 200 nM.
On the same count and under the same terms, under `Cc1ccccc1-c1c(-c2ccncc2)nnn1CC(=O)Nc1ccc(-c2ccccc2)cn1` stands 40 nM; under `O=C(Cn1nnc(-c2ccncc2)c1-c1ccccc1)Nc1cccc(-c2ccccc2)c1`, 270 nM; under `O=C(Cn1nnc(-c2ccncc2)c1-c1cccc2ccccc12)Nc1ccc(-c2ccccc2)cn1`, 6.5 nM.

These data come from ChEMBL document CHEMBL3870337, “Development of a triazole class of highly potent Porcn inhibitors” (Bioorg Med Chem Lett, 2016).
